# KCNK3 block: human KCNK3 channel inhibition, primary screen | hit rate 0.84% among 340,000 | CHO-KCNK3 thallium flux, FluxOR fluorescence; stronger effect = lower value | B-score at 10 µM;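 active = B-score under library mean minus 4 SD, starting fluorescence ratio at most library mean plus 5 SD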;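 note: more negative B-score means stronger inhibition of thallium flux through KCNK3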
# KCNQ1 pot: potentiators or activators of human KCNQ1 potassium channel; B-score at 10 µM; hit rate 0.35% among 310,000; P51787; CHO-K1 KCNQ1, thallium flux FluxOR fluorescence; stronger effect = higher value;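 active = fluorescence ratio B-score, a plate-corrected score, at least three library SD, with initial intensity B-score within 5 SD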
#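 System: CHO-K1 cells stably expressing KCNQ1 / Medium: assay buffer for compound exposure, DMSO matched across wells / Reagent: thallium- and potassium-containing depolarizing buffer / Compound: one concentration, matched DMSO / Incubation: 20 min compound pretreatment at room temperature / Measured by: kinetic FluxOR fluorescence, 10 s baseline plus 110 s post-stimulus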
# KCNK9 inh: human KCNK9 channel inhibition; Q9NPC2; HEK293 KCNK9, FluxOR thallium flux fluorescence; stronger effect = lower value; B-score at 10 µM; hit rate 1.2% among 310,000; AID 488922;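 active = ratio B-score over 3 SD below the library mean, with starting fluorescence within 5 SD of its mean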;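 note: negative B-score means less thallium flux so channel inhibition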
# KCNQ1 block: inhibitors of human KCNQ1 potassium channel; CHO-K1 KCNQ1, FluxOR thallium flux fluorescence; stronger effect = higher value; B-score at 10 µM; hit rate 1.3% among 310,000;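 active = compounds whose thallium flux B-score, printed positive for inhibition, exceeds three library SD while starting fluorescence stays within three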;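 note: channel opened by potassium depolarization with thallium stimulus after 20 min compound exposure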
# Kir21 inh: inhibitors of mouse Kir2.1 inward-rectifier potassium channel. HEK293-Kir2.1, FluxOR thallium flux fluorescence; stronger effect = lower value. B-score at 10 µM. hit rate 0.85% among 310,000. P35561;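 active = fluorescence ratio B-score at or below minus 3 SD of library scores, with starting-brightness B-score within 2 SD, cut at about -4.2 in these data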;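 note: channel flux triggered by added potassium and thallium sulfate stimulus; B-score of peak minus minimum fluorescence over baseline after thallium stimulus; more negative B-score means stronger Kir2.1 block with less thallium influx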
# Target sequence (P35561 whole entry, looked up): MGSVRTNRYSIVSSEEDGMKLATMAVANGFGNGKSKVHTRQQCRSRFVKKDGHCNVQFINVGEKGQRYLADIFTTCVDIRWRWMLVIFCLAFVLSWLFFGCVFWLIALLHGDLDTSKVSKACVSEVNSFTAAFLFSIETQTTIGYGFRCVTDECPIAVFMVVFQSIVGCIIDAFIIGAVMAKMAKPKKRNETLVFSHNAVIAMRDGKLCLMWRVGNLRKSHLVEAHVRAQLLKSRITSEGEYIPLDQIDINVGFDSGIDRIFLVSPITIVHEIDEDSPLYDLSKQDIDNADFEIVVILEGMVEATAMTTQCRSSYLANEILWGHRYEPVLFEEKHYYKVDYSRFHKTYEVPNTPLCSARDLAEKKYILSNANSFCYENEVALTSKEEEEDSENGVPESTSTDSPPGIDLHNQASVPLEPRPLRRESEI
# hERG protect: compounds protecting human hERG from proarrhythmic drug block. AID 1511. Q12809. activation (rescue from dofetilide block), less the hit threshold, % at 10 µM. CHO-hERG, FluxOR thallium flux, dofetilide IC70 present. hit rate 0.51% among 310,000;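 active = activation above the mean of controls blocked by dofetilide plus 5 SD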;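 note: thallium influx through hERG after potassium depolarization seen as dye fluorescence rise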
# KCNK9 inh conf: human KCNK9 inhibitor confirmation; shares compounds with KCNK9 inh; hit rate 43% among 4,900; AID 492992; HEK293 KCNK9 cells, FluxOR thallium flux fluorescence; inhibition, % at 10 µM;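 active = thallium signal inhibited by more than 5 SD of the compound-free buffer control wells, on both duplicate plates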;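 note: 0% = assay buffer control wells without compound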
# Kir2-1 spec: tests whether KCNK9 modulators also affect mouse Kir2.1. shares compounds with KCNK9 inh. Kir2.1 cells, FluxOR thallium flux fluorescence. hit rate 4% among 4,900. inhibition, % at 10 µM;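 active = thallium signal drop more than 5 SD beyond the mean of the no-compound control wells, seen in both duplicate plates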;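 note: signal is fluorescence rise after thallium addition divided by baseline fluorescence; plate controls were assay buffer only for no effect and full block by chlorpromazine control for full effect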
# HEK293 Tl ctr: second counter-screen for KCNK9 modulators: effect in non-induced cells | shares compounds with KCNK9 inh | non-induced KCNK9-HEK293, FluxOR thallium flux | inhibition, % at 10 µM | hit rate 40% among 4,900 | AID 492997;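 active = thallium signal drop beyond 5 SD of the untreated control mean, on both duplicate plates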;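 note: plate controls were buffer only IC0 wells for no effect and SID17386958 at its maximal inhibitory level for full effect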
# KCNK3 inh conf: confirmation of human KCNK3 two-pore domain potassium channel inhibitors; shares compounds with KCNK3 block; CHO-KCNK3 thallium flux, FluxOR fluorescence; 0% buffer, 100% carvedilol maximal block; ratio percent of control, % at 10 µM; hit rate 99% among 2,400; AID 651638;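 active = ratio percent of control, averaged over triplicates, above buffer control mean plus 5 SD, cut at about 64% in these data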;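 note: ratio is the fluorescence rise from min to max over baseline after thallium stimulus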
# KCNK3 noninduced: KCNK3 inhibitor counter-screen hit in non-induced cells. shares compounds with KCNK3 block. non-induced KCNK3 parental cells, FluxOR thallium flux; stronger effect = lower value. thallium flux ratio (lower = more inhibition) at 10 µM. hit rate 40% among 2,400;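 active = thallium flux ratio, averaged over three wells, more than 5 SD below the buffer control mean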;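 note: host cells are CHO cells without KCNK3 induction; ratio is peak minus trough fluorescence over baseline then normalized to buffer controls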
# Active calls of the source: *; i = inactive; nt = not tested or not shown. Shown are actives, neighbours in structure and some others; about 3.7% of the full set was active somewhere.
SMILES,KCNK3 block,KCNQ1 pot,KCNK9 inh,KCNQ1 block,Kir21 inh,hERG protect,KCNK9 inh conf,Kir2-1 spec,HEK293 Tl ctr,KCNK3 inh conf,KCNK3 noninduced
COc1ccccc1/C=C(/CC(=O)NCc1ccc2c(c1)OCO2)c1nc2ccccc2s1,-9.31*,i,-11.7*,i,0.38,-6.4,56.5%*,i,29.0%*,125.0*,0.141*
O=C(NCCS(=O)(=O)NC1CCCCC1)c1ccc2c(c1)OCO2,i,i,i,i,-1.5,-10.0,nt,nt,nt,nt,nt
S=C(NC1CCCCC1)N(CCc1nc2ccccc2[nH]1)C1CCCC1,-10.5*,i,i,i,0.9,-14.2,i,i,i,118.0*,0.132*
C[C@H](NC(=O)c1ccccc1Cl)C(=O)OC(C(=O)Nc1cc(C(F)(F)F)ccc1Cl)c1ccccc1 (stereo partly drawn),-11*,i,-18.4*,i,0.44,-3.0,68.5%*,i,39.5%*,108.0*,i
CCc1ccc2oc(-c3ccc(NC(C)=O)cc3)nc2c1,i,i,i,i,0.77,-6.3,nt,nt,nt,nt,nt
Brc1cccc(OCCN2CCCCC2)c1,i,i,i,i,0.18,-5.1,nt,nt,nt,nt,nt
Cc1ccc(S(=O)(=O)N2CCC[C@H]2C(=O)OCC(=O)Nc2ccc3c(c2)OCO3)cc1,i,nt,nt,nt,nt,nt,nt,nt,nt,nt,nt
Cc1ccccc1N1CCN(Cc2cccc(C(=O)O)c2)CC1,i,i,i,i,-0.44,-5.7,nt,nt,nt,nt,nt
CC(C)CN(CC(C)C)C(=O)c1cccc(S(=O)(=O)N2CCc3ccccc32)c1,-9.74*,i,-8.84*,i,-0.03,-2.9,40.5%*,i,37.0%*,111.3*,i
CN(C)CCNC(=O)c1c(CSc2ccc(Cl)cc2)noc1C(=O)NCc1ccccc1,i,i,i,i,1.28,-4.1,nt,nt,nt,nt,nt
CCCN(/C=N/c1sc2c(c1C#N)CCCCC2)CCC,-10.9*,i,-19.4*,i,-1.47,-19.6,69.0%*,i,47.5%*,105.0*,i
O=C(CSc1nc2[nH]ncc2c(=O)n1-c1ccc(Cl)c(Cl)c1)NCc1ccccc1Cl,-12.2*,i,-8.18*,i,0.02,-18.9,48.5%*,i,33.5%*,128.3*,0.141*
CC1CCC(NC(=O)COC(=O)CNC(=O)c2ccc3ccccc3c2)CC1 (stereo not drawn),i,nt,nt,nt,nt,nt,nt,nt,nt,nt,nt
O=C(Nc1cccc(OC(F)(F)F)c1)c1ccc(Br)o1,-9.56*,i,-10.2*,i,-0.34,-14.9,44.0%*,i,i,116.0*,i
O=C(NNC(=O)c1ccccc1O)c1ccc(Cl)c(S(=O)(=O)N2CCc3ccccc32)c1,-14.1*,i,-9.65*,14*,0.27,-29.6,31.5%*,i,i,116.3*,0.14*
O=[N+]([O-])c1ccc(NCCCNS(=O)(=O)c2ccc(Cl)cc2)c(Cl)c1,i,i,i,i,-1.88,-20.8,nt,nt,nt,nt,nt
Cc1ccc2nc3sc(C(=O)N4CCCc5ccccc54)c(N)c3cc2c1,-9.05*,i,-11.2*,i,-1.16,-19.5,53.0%*,i,51.5%*,135.3*,0.0833*
Brc1ccc(CSc2nccn2-c2ccccc2)cc1,i,i,i,i,-1.42,-7.6,i,i,i,nt,nt
CCOC(=O)c1ccc(Oc2nc(SC)nc(N(C)C)n2)cc1,-9.81*,i,-8.8*,i,1.17,-3.1,48.0%*,i,42.5%*,102.7*,i
Cc1cc2nc(-c3cccc(NC(=O)c4ccc(Br)o4)c3)oc2cc1C,-9.51*,i,-9.83*,i,0.32,-9.1,37.5%*,i,i,121.0*,0.143*
CC(C)(C)Nc1nc(-c2ccc3c(c2)CCN3C(=O)C2CC2)cs1,i,i,i,i,0.17,-7.5,nt,nt,nt,nt,nt
COc1ccccc1NC(=O)C(C)OC(=O)CCSc1ccc(F)cc1 (stereo not drawn),i,i,-15.8*,i,-0.43,-9.4,62.5%*,i,29.5%*,120.3*,i
O=[N+]([O-])c1ccc(CNc2ccc(Cl)cc2)s1,i,i,i,i,0.89,-9.5,nt,nt,nt,nt,nt
CCn1cc(Br)c(C(=O)Nc2ccc(C(=O)OC(C)C)cc2)n1,-9.7*,i,-10.7*,i,0.43,-4.7,41.0%*,i,25.5%*,99.3*,i
COc1ccc(OCc2n(CC(=O)OC3CC(C)CCC3C(C)C)c3ccccc3[n+]2C)cc1 (stereo not drawn),-10.5*,i,-13.8*,10*,-9.86*,-36.7,69.5%*,79.0%*,i,111.7*,i
SMILES,KCNK3 block,KCNQ1 pot,KCNK9 inh,KCNQ1 block,Kir21 inh,hERG protect,KCNK9 inh conf,Kir2-1 spec,HEK293 Tl ctr,KCNK3 inh conf,KCNK3 noninduced
Cc1cccn2cc(-c3cccc(NC(=O)c4cccs4)c3)nc12,-12.2*,i,-9.99*,i,0.72,-25.4,40.0%*,i,i,121.0*,i
Cc1ccc(OC(C)C(=O)N2CCc3ccccc32)cc1 (stereo not drawn),i,i,i,i,0.56,-4.1,nt,nt,nt,nt,nt
COc1cccc(NC(=S)N(CCc2c(C)[nH]c3ccc(C)cc23)Cc2cccs2)c1,-10.9*,i,-13.9*,i,-1.11,-3.3,42.0%*,i,43.0%*,90.3*,0.143*
C[n+]1c(-c2ccc(C=NNC(=O)c3ccc(C(=O)NN=Cc4ccc(-c5cn6ccccc6[n+]5C)cc4)cc3)cc2)cn2ccccc21,i,nt,nt,nt,nt,nt,nt,nt,nt,nt,nt
CCOc1ccc(OCC(=O)Nc2nccs2)cc1,i,i,i,i,1.15,-2.8,nt,nt,nt,nt,nt
Cc1sc(NC(=O)C2CSC3(C)CCC(=O)N23)nc1-c1ccc(F)cc1 (stereo not drawn),i,i,i,i,0.02,-7.1,nt,nt,nt,nt,nt
Cc1cccc(OCC(=O)N2CCCc3ccccc32)c1,i,i,i,i,-0.61,-7.7,nt,nt,nt,nt,nt
CN(Cc1ccc(F)cc1)Cc1nc(CCc2ccccc2)no1,i,i,i,i,1.3,-12.7,i,i,i,nt,nt
C=C(C)COc1ccc(-c2ncnc(C(F)(F)F)c2-c2ccc(OC)cc2)c(O)c1,-9.24*,i,i,i,-1.73,-6.3,i,i,i,109.0*,0.15*

# From PubChem
